Only some compounds are listed: those with a hit (about 2.3% of all), similar ones and a draw of the others.
STEP inh – STEP (human) phosphatase inhibition; recombinant STEP, OMFP fluorogenic substrate, fluorescence; P54829; hit rate 0.25% among 360,000; AID 588621; inhibition, % at 20 µM;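 active means inhibition at 20 µM, scaled per plate between control wells, above about 37%, limit read from the data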
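Material: STEP (striatal-enriched tyrosine phosphatase) enzyme, cell-free; Compound dosing: 20 µM single dose in 1% DMSO; Technique: fluorescence read at 480 nm ex / 540 nm em; Times: reaction 20 min, ambient temperature; Medium: 50 mM Bis-Tris pH 6.0 with 2.5 mM DTT and 0.005% Tween 20; Also added: OMFP at 25 µM.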
SUMO1 PPI mod – modulators of human SUMO1-mediated protein-protein interactions | P63165 | SUMO1 binding to a labelled peptide, TR-FRET, 1 h | inhibition, % at 20 µM | hit rate 0.33% among 360,000; in the data active means inhibition above about 37%
Target sequence (P63165 whole entry, looked up): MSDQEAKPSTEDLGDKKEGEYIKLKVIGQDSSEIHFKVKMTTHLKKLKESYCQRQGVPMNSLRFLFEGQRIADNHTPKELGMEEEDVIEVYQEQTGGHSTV
LMPTP block – blocks human LMPTP phosphatase | recombinant LMPTP-A, OMFP fluorogenic substrate, fluorescence intensity | hit rate 0.22% among 360,000 | inhibition, % at 20 µM;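 active means compounds that cut the enzyme signal by at least half of the control window in the single-dose screen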
Target sequence (P24666 whole entry, looked up): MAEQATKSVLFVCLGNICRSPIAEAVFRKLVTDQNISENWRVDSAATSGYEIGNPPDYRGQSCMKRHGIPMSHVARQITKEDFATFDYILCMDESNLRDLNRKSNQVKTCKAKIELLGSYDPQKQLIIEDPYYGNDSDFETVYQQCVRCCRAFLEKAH
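Material: LMPTP-A; amount: 0.625 nM enzyme; doses: single 20 µM dose; times: reaction 50 min, room temperature, dark; technique: fluorescence intensity of OMFP turnover product; benchmarks: no-enzyme and uninhibited controls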
DNMT1 inh – blocks human DNA methyltransferase DNMT1 | hit rate 0.83% among 360,000 | inhibition (reported as % activation of signal), % at 10 µM | DNMT1 molecular beacon, Hinp1I cleavage, fluorescence | P26358; in the data active means inhibition above about 50%
NadD inh – blocks S. aureus nicotinate mononucleotide adenylyltransferase; inhibition, % at 20 µM; AID 602399; hit rate 0.78% among 360,000; purified NadD enzyme, colorimetric absorbance read-out; in the data active means inhibition above about 26%
Scp1 inh – inhibitors of human Scp-1 phosphatase; Recombinant Scp1, phosphopeptide, malachite green phosphate absorbance; hit rate 0.88% among 340,000; inhibition, % at 20 µM;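 active means inhibition above about 50% at 20 µM, limit read from the data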
Target sequence (Q9GZU7 76-261 limits assumed): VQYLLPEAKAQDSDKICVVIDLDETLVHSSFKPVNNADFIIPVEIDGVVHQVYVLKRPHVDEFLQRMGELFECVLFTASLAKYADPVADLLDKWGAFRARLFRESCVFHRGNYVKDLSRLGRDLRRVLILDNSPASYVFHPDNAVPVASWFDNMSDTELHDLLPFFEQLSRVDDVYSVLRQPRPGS
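Assay system: SCP-1 catalytic fragment, aa 76-261 | Buffer or medium: Tris acetate buffer pH 5.5 with MgCl2 and Tween-20 | Compound: One concentration, 20 µM, with 1.0% DMSO | Also added: Phospho 17-mer peptide substrate | Signal: Absorbance at 630 nm | Incubation: 45 min enzyme reaction at room temperature | Measure: % inhibition of SCP-1 phosphate liberation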
Scp-1 conf – confirmation of human Scp-1 phosphatase inhibitors | recombinant SCP-1 catalytic domain, phosphate release, malachite green absorbance | hit rate 61% among 2,500 | shares compounds with Scp1 inh | inhibition, % at 20 µM | AID 540281
Scp-1 MG ctr – colorimetric interference in Scp-1 counter-screen | shares compounds with Scp1 inh | apparent inhibition (interference), % at 20 µM | Colorimetric interference counterscreen, malachite green absorbance 630 nm | 2,500 tested, under 10 active;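 further: compounds added after enzyme reaction finished so only phosphate colour detection is probed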
Scp1 DSF – binds human Scp-1, shifting its melting temperature | shares compounds with Scp1 inh | Recombinant SCP1, Sypro Orange thermal shift Tm | thermal shift relative to vanadate control, % at 40 µM | hit rate 25% among 1,500;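 active means substances whose mean melting-temperature shift, as a percentage of the reference inhibitor's shift, reaches about 5.3%, limit read from the data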
DNMT1 interf DR – beacon fluorescence artifact, dose response counter-screen; shares compounds with DNMT1 inh; molecular beacon fluorescence, spectral interference counter-screen; IC50, µM; 200 tested, under 10 active; call rule not given here
DNMT1 inh conf – confirmation of human DNMT1 inhibitors | shares compounds with DNMT1 inh | DNMT1 molecular beacon HinP1I cleavage, fluorescence | inhibition, % at 10 µM | hit rate 8% among 2,300 | AID 602385;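 active means average inhibition of at least 30% in the single-concentration confirmation test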
Beacon interf – counter-screen for DNMT1 inhibitors: spectral interference. shares compounds with DNMT1 inh. DNMT1 molecular beacon spectral interference counterscreen, fluorescence 485/520. activation (fluorescence interference), % at 10 µM. AID 602387. hit rate 1% among 2,300;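 active means activation of at least 30% at 10 µM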;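 further: DNMT1 catalytic domain with a HinP1I cleavage step and a FAM/dabcyl DNA beacon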
Large screens that a line does not name were inactive (follow-up assays come after a bar, where shown).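 How the source made its calls, unless noted: active means inhibition of at least 30% at 20 µM; inactive means the rest.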

Cc1nnc(SCc2ccccc2CSc2nnc(C)s2)s1	none
COc1ccc(NC(=O)CN(C)C(=O)c2cc(-c3ccco3)nc3ccccc23)cc1	DNMT1 inh 99, Scp1 inh 73 | Scp-1 conf 61 | Scp-1 MG ctr inactive | Scp1 DSF 7.4 | DNMT1 interf DR inactive | DNMT1 inh conf inactive | Beacon interf inactive
Cc1cccc(NC(=O)CNC(=O)CCc2nc3sc4c(c3c(=O)[nH]2)CCCC4)c1C	DNMT1 inh 84, Scp1 inh 73 | Scp-1 conf 75 | Scp-1 MG ctr inactive | Scp1 DSF 13 | DNMT1 inh conf inactive | Beacon interf inactive
O=C(c1cc(F)c(F)cc1Cl)N1CCCc2ccccc21	none
CCCCN(C(=O)Cn1ncc(Cl)c(Cl)c1=O)c1c(N)n(CC(C)C)c(=O)[nH]c1=O	DNMT1 inh 61, Scp1 inh 82 | Scp-1 conf 76 | Scp-1 MG ctr inactive | Scp1 DSF 6.2 | DNMT1 inh conf inactive | Beacon interf inactive
COc1ccc(NC(=S)NC(=O)/C=C/c2ccco2)cc1	none
COc1ccc(C)cc1N(C(=O)c1ccccc1F)c1nc2ccccc2s1	none
Cc1cccc(NC(=O)CN2C(=O)N/C(=C/c3ccc(C)s3)C2=O)c1	none
COc1ccc2[nH]c(=O)cc(C(=O)O)c2c1	DNMT1 inh 58, Scp1 inh 69 | Scp-1 conf 73 | Scp-1 MG ctr inactive | Scp1 DSF inactive | DNMT1 inh conf inactive | Beacon interf inactive
O=C(NCc1ccco1)c1c2c(nc3ccccc13)CCC2	DNMT1 inh 84, Scp1 inh 66 | Scp-1 conf 51 | Scp-1 MG ctr inactive | Scp1 DSF 8.3 | DNMT1 inh conf inactive | Beacon interf inactive
O=C(NC1=NCCS1)C1CCN(S(=O)(=O)c2cc([N+](=O)[O-])ccc2Cl)CC1	DNMT1 inh 76, Scp1 inh 91 | Scp-1 conf 77 | Scp-1 MG ctr inactive | Scp1 DSF 11 | DNMT1 inh conf inactive | Beacon interf inactive
O=C(CN1C(=O)NC2(CCCC2)C1=O)OCc1cc(=O)n2cc(Br)ccc2n1	DNMT1 inh 58, Scp1 inh 55 | Scp-1 conf 33 | Scp-1 MG ctr inactive | Scp1 DSF inactive | DNMT1 inh conf inactive | Beacon interf inactive
O=C(CCS(=O)(=O)c1ccc(Br)cc1)Nc1cc(F)ccc1F	DNMT1 inh 62, Scp1 inh 73 | Scp-1 conf 58 | Scp-1 MG ctr inactive | Scp1 DSF inactive | DNMT1 inh conf inactive | Beacon interf inactive
O=C(NCCS(=O)(=O)N1CCN(c2ccccc2)CC1)C1CCCCC1	none (no result: Scp1 inh)
COc1ccccc1NCCC(=O)OCC(=O)NCc1ccco1	DNMT1 inh 51, Scp1 inh 75 | Scp-1 conf 64 | Scp-1 MG ctr inactive | Scp1 DSF inactive | DNMT1 inh conf inactive | Beacon interf inactive
Cc1cc(-c2nc3c4c5c(sc4[nH]c(=O)n3n2)CCC5)c(C)o1	DNMT1 inh 65.7, Scp1 inh 58.5 | DNMT1 inh conf inactive | Beacon interf inactive
CSc1ccc(/C=C(\C(=O)O)c2ccc(S(=O)(=O)N3CCCC3)s2)cc1	DNMT1 inh 86.5, Scp1 inh 69.2 | Scp-1 conf 67.9 | Scp-1 MG ctr inactive | Scp1 DSF 5.6 | DNMT1 inh conf inactive | Beacon interf inactive
N=C1/C(=C/c2ccco2)C(=O)N=C2SC(CC(=O)N3CCCC3)=NN12	DNMT1 inh 64, Scp1 inh 73 | Scp-1 conf 63 | Scp-1 MG ctr inactive | Scp1 DSF inactive | DNMT1 inh conf inactive | Beacon interf inactive
COc1ccc(CCn2c(N)c(C(=O)NCc3ccco3)c3nc4ccccc4nc32)cc1OC	SUMO1 PPI mod 43.9, DNMT1 inh 54.2 | DNMT1 inh conf inactive | Beacon interf inactive
Cc1cc(SCC(=O)NN)c2cc(Br)ccc2n1	none
N#Cc1ccccc1NC(=O)C1SC(=Nc2ccccc2)C(C(=O)Nc2ccc(Cl)cc2)=C1N (configuration not stated)	none
NS(=O)(=O)c1ccc(NC(=O)/C=C/c2ccco2)cc1	DNMT1 inh 62, Scp1 inh 68 | Scp-1 conf 64 | Scp-1 MG ctr inactive | Scp1 DSF inactive | DNMT1 inh conf inactive | Beacon interf inactive
CCOc1ccc(NC(=O)CN(C)C(=O)c2ccc(OCC3CCCO3)cc2)cc1OCC (configuration not stated)	none
O=C(CSC(=S)N1CCCC1)c1cc(Br)cc(Br)c1O	none (no result: STEP inh, SUMO1 PPI mod, LMPTP block, DNMT1 inh, NadD inh)
Cc1cccc(C)c1-n1cccc1/C=C1\SC(=S)N(c2cccc(C(=O)O)c2)C1=O	none
O=C(CC[C@H]1O[C@@H](n2ccc(=O)[nH]c2=O)[C@H](O)[C@@H]1O)N1CCN(c2ccccn2)CC1	none (no result: Scp1 inh)
COc1ccc(C(C)C)cc1-c1cncc(NC(C)=O)n1	none (no result: Scp1 inh)
O=c1oc(-c2ccccc2)nc2sc3c(c12)CCC3	DNMT1 inh 95.8, Scp1 inh 58.9 | Scp-1 conf 34.5 | Scp-1 MG ctr inactive | Scp1 DSF inactive | DNMT1 inh conf inactive | Beacon interf inactive
Cc1ccc(S(=O)(=O)N(CC(=O)N(C(C)C)C(C)C)C(=O)N2CCN(C)CC2)cc1	none
Cc1ccc(NC(=O)CN(C)C(=O)COC(=O)[C@@H](NC(=O)c2ccccc2F)C(C)C)cc1	none
CCc1ccc(NC(=O)CSc2nc3ccsc3c(=O)n2CCC(=O)O)cc1	none
Cc1nc2ccccn2c1C(=O)N/N=C/c1ccc([N+](=O)[O-])o1	DNMT1 inh 64, Scp1 inh 67 | Scp-1 conf 53 | Scp-1 MG ctr inactive | Scp1 DSF 12 | DNMT1 inh conf inactive | Beacon interf inactive
O=C(O)C1C2C=CC(CC2)C1C(=O)O (configuration not stated)	DNMT1 inh 77, Scp1 inh 102 | Scp-1 conf 72 | Scp-1 MG ctr inactive | Scp1 DSF inactive | DNMT1 inh conf inactive | Beacon interf inactive
Cc1ccc(N=Nc2ccc(O)c(/C=N\NC(=O)c3ccc(N)cc3)c2)cc1C	DNMT1 inh 81, NadD inh 48, Scp1 inh 95 | Scp-1 conf 74 | Scp-1 MG ctr inactive | Scp1 DSF inactive | DNMT1 inh conf inactive | Beacon interf inactive
CCCC(C)NC(=O)c1c2c(nc3ccccc13)CCC2 (configuration not stated)	none

Bioassay records as filed in PubChem BioAssay.
